Experimental data of several laboratories.
Each line is one published result; the experiments were not run side by side.
Observed: cell growth or viability

Structure (SMILES)	cell line	assay	setting	IC50 [nM]
COc1nc(NCc2cn(-c3ccc(C(=O)Nc4ccc(Cl)cc4)cc3)nn2)nc(OC)n1	Caco-2	MTT	72 h	543
COc1cccc2c1C(=O)c1c(O)c3c(c(O)c1C2=O)C[C@@](O)(C(=O)CO)C[C@@H]3O[C@H]1C[C@H](N)[C@H](O)[C@H](C)O1	NCI-H1650	MTT	72 h	120
COc1nc(NCc2cn(-c3ccc(C(N)=O)cc3)nn2)nc(OC)n1	Caco-2	MTT	72 h	970
CCOc1nc(-c2cccc(O)c2)cc(-c2cc3cc(Cl)ccc3nc2N2CCOCC2)c1C#N	Caco-2	MTT	72 h	117
COc1cc2c3c(n(CCCn4ccnc4)c(=O)c2cc1OC)-c1nc2c(cc1C3=O)OCO2	TC-32	MTS	72 h	127
COc1nc(NCc2cn(-c3ccc(NC(=O)c4ccc(F)cc4)cc3)nn2)nc(OC)n1	Caco-2	MTT	72 h	550
COc1cc2c3c(n(CCCN4CCOCC4)c(=O)c2cc1OC)-c1nc2c(cc1C3=O)OCO2	TC-32	MTS	72 h	569
CCCOc1nc(-c2cccc(O)c2)cc(-c2cc3ccccc3nc2N2CCOCC2)c1C#N	Caco-2	MTT	72 h	130
CC1(C)CCC(CN2CCN(c3ccc(C(=O)NS(=O)(=O)c4ccc(NCC5CCOCC5)c([N+](=O)[O-])c4)c(Oc4cnc5[nH]ccc5c4)c3)CC2)=C(c2ccc(Cl)cc2)C1	SU-DHL-4	ATP luminescence	48 h	25
Nc1n[nH]c2nc(-c3cccc(O)c3)cc(-c3cc4cc(Cl)ccc4nc3N3CCOCC3)c12	Caco-2	MTT	72 h	191
COc1nc(NCc2cn(-c3ccc(C(=O)Nc4ccc(F)cc4)cc3)nn2)nc(OC)n1	Caco-2	MTT	72 h	1030
CCNCCCn1c2c(c3cc(OC)c(OC)cc3c1=O)C(=O)c1cc3c(nc1-2)OCO3	TC-32	MTS	72 h	53
C=CC(=O)N1CCN(c2nc(=O)n(-c3c(C)ccnc3C(C)C)c3nc(-c4c(O)cccc4F)c(F)cc23)[C@@H](C)C1	HCC44	ATP luminescence	–	> 10000
CCCOc1nc(-c2cccc(O)c2)cc(-c2cc3cc(OC)ccc3nc2N2CCOCC2)c1C#N	Caco-2	MTT	72 h	42.2
C/C(=N\NC(=O)c1cccc(S(=O)(=O)N2CCN(C)CC2)c1)c1cc(Cl)ccc1O	TC-32	resazurin	–	3300
COc1nc(NCc2cn(-c3ccc(NC(=O)c4ccc(C)cc4)cc3)nn2)nc(OC)n1	Caco-2	MTT	72 h	751
C=C(F)C(=O)N1CCN(c2nc(OC[C@@H]3CCCN3C)nc3c2CCN(c2cccc4cccc(Cl)c24)C3)C[C@@H]1CC#N	HCC44	ATP luminescence	3D culture	3.82
